TLR4-MyD88 BLA – blocks binding of human TLR4 to MyD88 | O00206+Q99836 | HeLa CL3-4 TLR4/MyD88 BLA complementation, FRET ratio | inhibition, % at 8.4 µM | hit rate 0.18% among 200,000; in the data active means inhibition above about 25%;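 further: 0% = vehicle and 100% = reference inhibitor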
XBP1 UPR activ – adaptive UPR (XBP1) activation | CHO-XBP1 luciferase reporter, IRE1-XBP1 UPR activation, luminescence; percent of tunicamycin response, DMSO as zero | activation, % at 20 µM | AID 463104 | hit rate 0.33% among 330,000;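 active means versus positive control, 20 µM dose yields 30% or more activation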;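 further: 100% = tunicamycin at 10 µg/mL and 0% = DMSO only wells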
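Material: CHO-XBP1 cells stably carrying IRE1-XBP1-driven luciferase reporter | Medium: F12 with 10% serum | Compound dosing: 20 µM single concentration, DMSO 1% | Incubation: Overnight seeding at 37 °C, 6 h compound treatment at 37 °C | Detection: Steady-Glo luminescence read | Read-out basis: % activation of reporter signal versus tunicamycin and DMSO controls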
TLR9-MyD88 inh – blocks human TLR9 binding to MyD88 | CHO BLA complementation TLR9-MyD88, CCF4 FRET ratio | Q9NR96+Q99836 | inhibition, % at 4.98 µM | hit rate 0.21% among 340,000;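 active means inhibition above the mean over all tested compounds plus 3 SD, cut at about 21% in these data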;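 further: 0% = DMSO only wells and 100% = clavulanate BLA inhibitor control wells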
CHOP UPR activ – activators of apoptotic arm of unfolded protein response (CHOP). AID 449763. hit rate 0.34% among 330,000. CHO-CHOP luciferase reporter, UPR activation, luminescence; percent of tunicamycin response over DMSO baseline. activation, % at 10 µM;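 active means at 10 µM dose, activation of 40% or more, normalized to positive control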;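 further: 100% = tunicamycin at 10 µg/mL and 0% = DMSO alone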
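measured by = luciferase luminescence | assay system = CHO-CHOP cells, stable luciferase reporter of PERK-eIF2a-CHOP signalling | amount = 500 reporter cells seeded per well | timing = 6 h compound exposure at 37 °C after overnight seeding | controls = positive tunicamycin 10 µg/mL, negative DMSO alone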
NOD2-RIPK2 inh – blocks binding of human NOD2 to RIPK2 | O43353 | AID 624267 | hit rate 0.38% among 360,000 | CHO BLA complementation NOD2-RIPK2, CCF4 ratio | inhibition, % at 4.98 µM; in the data active means inhibition above about 21%;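 further: 0% = vehicle only and 100% = reference blocker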
CHOP inhibitor – inhibitors of CHOP induction in ER stress response; CHO-K1 CHOP-promoter luciferase, tunicamycin-induced, 15-18 h; inhibition, % at 10 µM; hit rate 3.8% among 220,000; AID 2732;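 active means compounds that reduced the stress-induced luciferase reporter signal by more than about 70% of percent inhibition, limit read from the data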;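 further: 0% = tunicamycin plus vehicle and 100% = wells without tunicamycin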
TLR4 MyD88 cnf – TLR4-MyD88 interaction inhibition confirmed. inhibition, % at 8.4 µM. hit rate 50% among 350. HeLa CL3-4 BLA complementation, CCF4 FRET ratio. AID 941. shares compounds with TLR4-MyD88 BLA;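 active means mean inhibition across three repeat runs above about 25% carried over from the earlier screen, limit read from the data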;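 further: plate controls were DMSO only for no effect and clavulanic acid blocking BLA at full dose for full effect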
BLA inh HeLa – beta-lactamase inhibition flagged in TLR4-MyD88 counter-screen; shares compounds with TLR4-MyD88 BLA; HeLa BLA reporter, CCF4 FRET ratio; inhibition, % at 8.4 µM; hit rate 63% among 350; AID 1237;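 active means mean inhibition over three repeats above about 26% taken from the earlier screen, limit read from the data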;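 further: HeLa cells stably expressing beta-lactamase reporter as counterscreen for TLR4-MyD88 inhibitors; 0% = DMSO and 100% = clavulanic acid full inhibition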
CHOP confirm – confirmation of CHOP induction inhibitors. shares compounds with CHOP inhibitor. CHO-CHOP promoter luciferase reporter, tunicamycin-induced, luminescence. inhibition, % at 10 µM. hit rate 45% among 2,100. AID 504437;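 active means mean of three repeat readings of reporter signal inhibition above a set limit, cut at about 70% in these data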;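 further: 0% = tunicamycin plus vehicle and 100% = wells lacking tunicamycin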
* hit, by the source's call; / = no result shown. The full list was thinned out, with hits kept by preference.

SMILES	TLR4-MyD88 BLA	XBP1 UPR activ	TLR9-MyD88 inh	CHOP UPR activ	NOD2-RIPK2 inh	CHOP inhibitor	TLR4 MyD88 cnf	BLA inh HeLa	others
O=C(Nc1ccc2oc(-c3cccnc3)nc2c1)c1ccc([N+](=O)[O-])o1	30*	/	4	/	0	-60	16	8
O=C(CCN1CCOCC1)Nc1ccc2c(c1)CCC2	25*	0	0	2	-4	11	-1	4
O=C(NCCCc1ccccc1)c1ccccc1	26*	3	-2	6	-11	-13	-9	-3
O=C(c1ccco1)N(Cc1cccnc1)C(c1ccccc1)c1nc2ccccc2[nH]1 (configuration not stated)	/	/	/	/	-6	/	/	/
Oc1ccc2ccccc2c1/C=N/Nc1nnc(-c2ncc[nH]2)c2ccccc12	33*	2	-6	-2	1	79*	22	50*
Cc1cccc(/C=C/c2nc3ccccc3c(=O)[nH]2)c1	5	3	7	4	-12	102*	/	/	CHOP confirm=121*
Cc1cccc(C(=O)Oc2c(Br)cc(Br)cc2/C=N/NC(=O)c2ccncc2)c1	/	3	8	0	-7	/	/	/
CCCNC(=O)C1(C)CCCN(C(=O)c2cc(C(C)(C)C)nn2C)C1 (configuration not stated)	/	/	/	/	8	/	/	/
C[C@H](NC(=O)C1CCN(S(=O)(=O)c2ccccc2)CC1)C(=O)NCc1cccnc1	/	/	-4	/	-11	/	/	/
Cc1ccc(Cn2nnc3c(=O)[nH]c(C4CCCN(S(=O)(=O)c5ccccc5)C4)nc32)cc1 (configuration not stated)	3	0	1	0	0	29	/	/
CCCCCCCn1c2c(c(=N)c3c1CCC3)CCCC2	26*	/	7	/	-7	62	21	26*
CN(C)c1ccc(/C=C/c2cc[n+](C)cc2)cc1	26*	-5	3	-1	1	22	11	21
O=C(CNS(=O)(=O)c1ccc(F)cc1)N1CCCCCC1	1	0	0	2	-6	-24	/	/
CNC(=O)c1sc(N2N=C3/C(=C/c4ccccc4)CCCC3C2c2ccccc2)nc1C (configuration not stated)	28*	0	9	0	8	41	24	54*
CCCCCCNC(=O)C(C#N)c1nc2ccccc2nc1N1CCCC1 (configuration not stated)	38*	0	5	-1	-15	22	29*	1
Nc1cc(-c2ccccc2)nn1S(=O)(=O)c1ccc(F)cc1	5	-2	7	-3	-4	39	/	/
CN(Cc1ccc(Cl)s1)C(=O)CN1C(=O)N(C)C2(CCCCC2)C1=O	/	0	12	3	-9	/	/	/
Cn1c(=O)c([N+](=O)[O-])c(-n2ccnc2)c2ccccc21	25*	-2	4	15	5	103*	-5	-13	CHOP confirm=-90
CCc1nc2sc3ccccc3c(=O)c2c(=O)n1CCOC	17	1	-1	-1	2	-14	/	/
O=C(c1ccco1)N(CCC(c1ccccc1)c1ccco1)Cc1ccc(F)cc1 (configuration not stated)	8	2	-2	-1	-7	108*	/	/	CHOP confirm=58
COc1cccc(-c2cc(C(F)(F)F)c3c(N)c(C#N)sc3n2)c1	27*	9	/	1	/	55	20	49*
CC1CCN(Cc2ccc(-c3nn[nH]n3)cc2)CC1	27*	-4	-19	-2	-2	26	-5	4
O=C(N/N=C1\CC(c2ccccc2)Oc2ccccc21)c1ccc(O)cc1 (configuration not stated)	/	4	-39	2	-5	/	/	/
OCCCc1nc2n(n1)C(c1ccccc1Cl)C=C(c1cccs1)N2 (configuration not stated)	32*	-1	51*	0	72*	-8	19	52*
NC(=S)N=Nc1c(O)[nH]c2c(Br)cc(Br)cc12	-13	-2	/	2	-1	98*	/	/	CHOP confirm=7
SMILES	TLR4-MyD88 BLA	XBP1 UPR activ	TLR9-MyD88 inh	CHOP UPR activ	NOD2-RIPK2 inh	CHOP inhibitor	TLR4 MyD88 cnf	BLA inh HeLa	others
N#CC1CC(c2ccc([N+](=O)[O-])cc2)=NN1c1ccc([N+](=O)[O-])cc1 (configuration not stated)	56*	-2	16	0	7	-5	56*	83*
CC(C)CC(=O)/C=C/n1c(=S)oc2ccccc21	2	/	-16	/	-1	108*	/	/	CHOP confirm=42
Nc1sc(-c2ccccc2)cc1-c1n[nH]c(=S)n1C1CCCCC1	/	4	/	-1	-3	-20	/	/
Cc1cc(F)ccc1-c1cc(C(=O)NC(C)C)[nH]n1	/	/	/	/	5	/	/	/
C[C@@H](NC(=O)[C@@H]1CCCN1C(=O)[C@@H]1CCCN1C(=O)c1cccc2ccccc12)c1ccccc1	/	/	/	/	-5	/	/	/
COc1ccc(NC(=O)CSc2nnc(C)c3ccccc23)cc1	/	-1	7	2	-7	/	/	/
O=[N+]([O-])c1ccc(N/N=C/c2cn(-c3ccccc3)nc2-c2ccccc2)cc1	38*	2	14	4	10	14	38*	75*
COC(=O)C1C(=O)OC(C)(C)C1C(C)C(=O)c1ccccc1 (configuration not stated)	-7	3	0	0	-1	-1	/	/
CCCCNC(=O)C1(C)CCC(=O)N1CCOc1ccccc1 (configuration not stated)	/	/	/	/	-15	/	/	/
C[C@@H]1CN([C@H](C)CO)C(=O)CCCn2cc(nn2)CO[C@H]1CN(C)C(=O)Nc1ccc2c(c1)OCO2	/	/	4	/	9	/	/	/
COc1ccc(CC(=O)N(C)c2ccccc2)cc1S(=O)(=O)N1CCOCC1	/	/	-2	/	0	/	/	/
COc1ccc(CN(C)C[C@@H]2OCCCC[C@H](C)Oc3ccc(NC(=O)Nc4ccc(F)cc4)cc3C(=O)N([C@H](C)CO)C[C@H]2C)cc1	/	/	16	/	-11	/	/	/
COc1ccccc1CCn1cnc(Cc2ccccc2)c1C(C)C	/	/	/	/	-15	/	/	/
CN1CCN(c2cc(-c3cc(O)c4ncccc4c3)ccn2)CC1	/	-1	-6	0	4	/	/	/
COc1ccc2nc(/C(C#N)=C\c3ccc(C(=O)O)cc3)[nH]c2c1	27*	-2	16	0	16	7	13	27*
O=C(NCc1ccc(OC(F)(F)F)cc1)c1cccc2c1C(=O)c1ccc(N3CCC(Cc4ccccc4)CC3)cc1S2(=O)=O	/	-3	6	0	5	/	/	/

Screening data deposited in PubChem by several laboratories.
